Results as given in ChEMBL document CHEMBL3865799, “Synthesis of a series of novel dihydroartemisinin monomers and dimers containing chalcone as a linker and their anticancer activity” (Eur J Med Chem, 2016).

Legend:
[1] = Cytotoxicity against human PC3 cells assessed as cell growth inhibition at 0.5 uM after 48 hrs by MTT assay; type: functional; conditions: PC-3, 48 h, read-out: GI
Procedure, shortened: (§1)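 Adherent lines at 70–75% confluence, grown at 37 °C in 5% CO2 with 10% FCS. Exposed 48 h to compound in DMSO (vehicle <0.2% v/v). MTT dye added 3 h before termination; formazan dissolved in DMSO, OD 570 nm with 620 nm reference. Growth inhibition expressed as % of untreated; IC50 taken from the dose series.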

[2] = Cytotoxicity against human HL60 cells assessed as cell growth inhibition at 50 uM after 48 hrs by MTT assay; type: functional; conditions: HL-60, 48 h, read-out: GI
Procedure, shortened: (§2)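 HL-60 suspension cells, 1.5 × 10^4 per well, grown at 37 °C in 5% CO2 with 10% FCS. Treated 48 h with compound in DMSO (vehicle <0.2% v/v). MTT added 3 h before the end. Formazan dissolved in DMSO and read at 570 nm (reference 620 nm). % growth inhibition computed against untreated cells; IC50 taken from the concentration series.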

[3] = Cytotoxicity against human HL60 cells assessed as cell growth inhibition at 30 uM after 48 hrs by MTT assay; type: functional; conditions: HL-60, 48 h, read-out: GI; procedure, shortened: as §2
[4] = Cytotoxicity against human MIAPaCa2 cells assessed as cell growth inhibition at 30 uM after 48 hrs by MTT assay; type: functional; conditions: MIA PaCa-2, 48 h, read-out: GI; procedure, shortened: as §1
[5] = Cytotoxicity against human MIAPaCa2 cells assessed as cell growth inhibition at 50 uM after 48 hrs by MTT assay; type: functional; conditions: MIA PaCa-2, 48 h, read-out: GI; procedure, shortened: as §1
[6] = Cytotoxicity against human PC3 cells assessed as cell growth inhibition at 30 uM after 48 hrs by MTT assay; type: functional; conditions: PC-3, 48 h, read-out: GI; procedure, shortened: as §1
[7] = Cytotoxicity against human PC3 cells assessed as cell growth inhibition at 50 uM after 48 hrs by MTT assay; type: functional; conditions: PC-3, 48 h, read-out: GI; procedure, shortened: as §1
[8] = Cytotoxicity against human HepG2 cells assessed as cell growth inhibition at 30 uM after 48 hrs by MTT assay; type: functional; conditions: HepG2, 48 h, read-out: GI; procedure, shortened: as §1
[9] = Cytotoxicity against human HepG2 cells assessed as cell growth inhibition at 50 uM after 48 hrs by MTT assay; type: functional; conditions: HepG2, 48 h, read-out: GI; procedure, shortened: as §1
[10] = Cytotoxicity against human LS180 cells assessed as cell growth inhibition at 30 uM after 48 hrs by MTT assay; type: functional; conditions: LS180, 48 h, read-out: GI; procedure, shortened: as §1
[11] = Cytotoxicity against human LS180 cells assessed as cell growth inhibition at 50 uM after 48 hrs by MTT assay; type: functional; conditions: LS180, 48 h, read-out: GI; procedure, shortened: as §1
[12] = Cytotoxicity against human HL60 cells assessed as cell growth inhibition at 0.5 uM after 48 hrs by MTT assay; type: functional; conditions: HL-60, 48 h, read-out: GI; procedure, shortened: as §2
[13] = Cytotoxicity against human HL60 cells assessed as cell growth inhibition at 1 uM after 48 hrs by MTT assay; type: functional; conditions: HL-60, 48 h, read-out: GI; procedure, shortened: as §2
[14] = Cytotoxicity against human HL60 cells assessed as cell growth inhibition at 10 uM after 48 hrs by MTT assay; type: functional; conditions: HL-60, 48 h, read-out: GI; procedure, shortened: as §2
[15] = Cytotoxicity against human HL60 cells assessed as cell growth inhibition after 48 hrs by MTT assay; type: functional, cell-based; conditions: HL-60, 48 h; procedure, shortened: as §2
Vero [16] = test: Selectivity index, ratio of IC50 for African green monkey Vero cells to IC50 for human HL60 cells; type: functional
Procedure, shortened: (§3)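 Suspension cells were seeded at 1.5 × 10^4 per well and adherent lines at 70–75% confluence, then exposed to a range of concentrations. MTT was added 3 h before the end, formazan dissolved in DMSO, and OD read at 570 nm (reference 620 nm). Growth inhibition was taken relative to untreated cells. IC50 came from the MTT data; SI = IC50 in Vero cells / IC50 in the tumour line.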

[17] = Cytotoxicity against human MIAPaCa2 cells assessed as cell growth inhibition at 0.5 uM after 48 hrs by MTT assay; type: functional; conditions: MIA PaCa-2, 48 h, read-out: GI; procedure, shortened: as §1
[18] = Cytotoxicity against human MIAPaCa2 cells assessed as cell growth inhibition at 1 uM after 48 hrs by MTT assay; type: functional; conditions: MIA PaCa-2, 48 h, read-out: GI; procedure, shortened: as §1
[19] = Cytotoxicity against human MIAPaCa2 cells assessed as cell growth inhibition at 10 uM after 48 hrs by MTT assay; type: functional; conditions: MIA PaCa-2, 48 h, read-out: GI; procedure, shortened: as §1
[20] = Cytotoxicity against human MIAPaCa2 cells assessed as cell growth inhibition after 48 hrs by MTT assay; type: functional, cell-based; conditions: MIA PaCa-2, 48 h; procedure, shortened: as §1
Vero [21] = test: Selectivity index, ratio of IC50 for African green monkey Vero cells to IC50 for human MIAPaCa2 cells; type: functional; procedure, shortened: as §3
[22] = Cytotoxicity against human PC3 cells assessed as cell growth inhibition at 1 uM after 48 hrs by MTT assay; type: functional; conditions: PC-3, 48 h, read-out: GI; procedure, shortened: as §1
[23] = Cytotoxicity against human PC3 cells assessed as cell growth inhibition at 10 uM after 48 hrs by MTT assay; type: functional; conditions: PC-3, 48 h, read-out: GI; procedure, shortened: as §1
[24] = Cytotoxicity against human PC3 cells assessed as cell growth inhibition after 48 hrs by MTT assay; type: functional, cell-based; conditions: PC-3, 48 h
Procedure, shortened: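 Exposed 48 h to compound in DMSO (vehicle <0.2% v/v). MTT dye added 3 h before termination; formazan dissolved in DMSO, OD 570 nm with 620 nm reference. Growth inhibition expressed as % of untreated; IC50 taken from the dose series.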

Vero [25] = test: Selectivity index, ratio of IC50 for African green monkey Vero cells to IC50 for human PC3 cells; type: functional; procedure, shortened: as §3
[26] = Cytotoxicity against human HepG2 cells assessed as cell growth inhibition at 0.5 uM after 48 hrs by MTT assay; type: functional; conditions: HepG2, 48 h, read-out: GI; procedure, shortened: as §1
[27] = Cytotoxicity against human HepG2 cells assessed as cell growth inhibition at 1 uM after 48 hrs by MTT assay; type: functional; conditions: HepG2, 48 h, read-out: GI; procedure, shortened: as §1
[28] = Cytotoxicity against human HepG2 cells assessed as cell growth inhibition at 10 uM after 48 hrs by MTT assay; type: functional; conditions: HepG2, 48 h, read-out: GI; procedure, shortened: as §1
[29] = Cytotoxicity against human HepG2 cells assessed as cell growth inhibition after 48 hrs by MTT assay; type: functional, cell-based; conditions: HepG2, 48 h; procedure, shortened: as §1
HepG2 = test: Selectivity index, ratio of IC50 for African green monkey Vero cells to IC50 for human HepG2 cells; type: functional; procedure, shortened: as §3
[30] = Cytotoxicity against human LS180 cells assessed as cell growth inhibition at 0.5 uM after 48 hrs by MTT assay; type: functional; conditions: LS180, 48 h, read-out: GI; procedure, shortened: as §1
[31] = Cytotoxicity against human LS180 cells assessed as cell growth inhibition at 1 uM after 48 hrs by MTT assay; type: functional; conditions: LS180, 48 h, read-out: GI; procedure, shortened: as §1
[32] = Cytotoxicity against human LS180 cells assessed as cell growth inhibition at 10 uM after 48 hrs by MTT assay; type: functional; conditions: LS180, 48 h, read-out: GI; procedure, shortened: as §1
[33] = Cytotoxicity against human LS180 cells assessed as cell growth inhibition after 48 hrs by MTT assay; type: functional, cell-based; conditions: LS180, 48 h; procedure, shortened: as §1
[34] = Selectivity index, ratio of IC50 for African green monkey Vero cells to IC50 for human LS180 cells; type: functional; procedure, shortened: as §3
[35] = Lipophilicity, log P of the compound; type: physicochemical; conditions: octanol/water
[36] = Aqueous solubility of the compound at pH 7; type: physicochemical

SMILES | inhibition of growth at 0.5 µM [1] [%] | inhibition of growth at 50 µM [2] [%] | inhibition of growth at 30 µM [3] [%] | inhibition of growth at 30 µM [4] [%] | inhibition of growth at 50 µM [5] [%] | inhibition of growth at 30 µM [6] [%] | inhibition of growth at 50 µM [7] [%] | inhibition of growth at 30 µM [8] [%] | inhibition of growth at 50 µM [9] [%] | inhibition of growth at 30 µM [10] [%] | inhibition of growth at 50 µM [11] [%] | inhibition of growth at 0.5 µM [12] [%] | inhibition of growth at 1 µM [13] [%] | inhibition of growth at 10 µM [14] [%] | IC50 [15] [µM] | Ratio IC50 (Vero [16]) | IC50 [29] [µM] | IC50 [33] [µM] | logP [35] | solubility [36] [µg/mL] | also measured
COc1cc(/C=C/C(=O)c2ccc(OCCO[C@H]3O[C@@H]4O[C@@]5(C)CC[C@H]6[C@H](C)CC[C@@H]([C@H]3C)[C@@]46OO5)cc2)cc(OC)c1OCCO[C@H]1O[C@@H]2O[C@@]3(C)CC[C@H]4[C@H](C)CC[C@@H]([C@H]1C)[C@@]24OO3 | 34.5 | 86.1 | 85.4 | 37.4 to 40.1 | 48.1 | 57.6 | 57.9 | 32.9 | 33.8 to 58.1 | 58.1 | 70.1 | 77.2 | 83.9 | 84.6 | 0.3 | 88 | 4 | 16 | 5.34 to 7.45 | < 10 | inhibition of growth at 0.5 µM [17]: 37.3%; inhibition of growth at 1 µM [18]: 38.1%; inhibition of growth at 10 µM [19]: 38.7%; IC50 [20]: > 50 µM; Ratio IC50 (Vero [21]): 100; inhibition of growth at 1 µM [22]: 45.9%; inhibition of growth at 10 µM [23]: 50.2%; IC50 [24]: 10 µM; Ratio IC50 (Vero [25]): 210; inhibition of growth at 0.5 µM [26]: 38.8%; inhibition of growth at 1 µM [27]: 41.5%; inhibition of growth at 10 µM [28]: 59.1%; Ratio IC50 (HepG2): 210; inhibition of growth at 0.5 µM [30]: 15.3%; inhibition of growth at 1 µM [31]: 27.6%; inhibition of growth at 10 µM [32]: 44.6%; Ratio IC50 [34]: 162
C[C@H]1[C@@H](OCCOc2ccc(/C=C/C(=O)c3ccco3)cc2)O[C@@H]2O[C@@]3(C)CC[C@H]4[C@H](C)CC[C@@H]1[C@@]24OO3 | 15.1 | 91.7 | 89.1 | 39.8 to 67.3 | 77.5 | 55.1 to 58.1 | 69.4 | 25.2 to 67.3 | 26.9 to 42.6 | 26.9 | 28.3 | 38 | 57.5 | 87.4 | 0.7 | 90 | 22 | > 50 | 5.34 to 7.45 | < 10 | inhibition of growth at 0.5 µM [17]: 18.4%; inhibition of growth at 1 µM [18]: 19.1%; inhibition of growth at 10 µM [19]: 26.2%; IC50 [20]: > 50 µM; Ratio IC50 (Vero [21]): 59; inhibition of growth at 1 µM [22]: 15.8%; inhibition of growth at 10 µM [23]: 43.4%; IC50 [24]: 24 µM; Ratio IC50 (Vero [25]): 94; inhibition of growth at 0.5 µM [26]: 1%; inhibition of growth at 1 µM [27]: 14.7%; inhibition of growth at 10 µM [28]: 24.8%; Ratio IC50 (HepG2): 68; inhibition of growth at 0.5 µM [30]: 20%; inhibition of growth at 1 µM [31]: 25.7%; inhibition of growth at 10 µM [32]: 26.9%; Ratio IC50 [34]: >200
COc1cccc2c1C(=O)c1c(O)c3c(c(O)c1C2=O)C[C@@](O)(C(=O)CO)C[C@@H]3O[C@H]1C[C@H](N)[C@H](O)[C@H](C)O1 [DOXORUBICIN] |  |  |  |  |  |  |  |  |  |  |  |  |  |  |  |  | 0.54 | 0.84 |  |  | 
COc1ccc(C(=O)/C=C/c2ccc(OCCO[C@H]3O[C@@H]4O[C@@]5(C)CC[C@H]6[C@H](C)CC[C@@H]([C@H]3C)[C@@]46OO5)cc2)cc1Cl |  | 93.8 | 93.4 | 51.1 | 52.2 | 40.3 | 42.7 | 26.7 | 32.3 | 41.6 | 45.4 |  |  |  |  |  |  |  | 5.34 to 7.45 | < 10 | 
C[C@H]1[C@@H](OCCOc2ccc(/C=C/C(=O)c3ccc(Cl)s3)cc2)O[C@@H]2O[C@@]3(C)CC[C@H]4[C@H](C)CC[C@@H]1[C@@]24OO3 |  | 92.1 | 91.9 | 53.2 | 59.7 | 37.4 | 39.9 | 21.1 | 25.2 | 39.5 | 41.6 |  |  |  |  |  |  |  | 5.34 to 7.45 | < 10 | 
